High-throughput results deposited in PubChem by The Scripps Research Institute Molecular Screening Center.
An excerpt weighted towards active compounds, which were near 2.3% of everything screened.
MC4R antagonist: blocks human MC4R cAMP signaling; inhibition, % at 6.5 µM; 360,000 compounds, 0.48% hits; P32245; MC4R-expressing cells, MTII-stimulated cAMP, LANCE TR-FRET;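 active means inhibition above its plate's cutoff, the mean of tested wells on that plate plus 3 SD, cut at about 29% in these data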
Target sequence (P32245 whole entry, looked up): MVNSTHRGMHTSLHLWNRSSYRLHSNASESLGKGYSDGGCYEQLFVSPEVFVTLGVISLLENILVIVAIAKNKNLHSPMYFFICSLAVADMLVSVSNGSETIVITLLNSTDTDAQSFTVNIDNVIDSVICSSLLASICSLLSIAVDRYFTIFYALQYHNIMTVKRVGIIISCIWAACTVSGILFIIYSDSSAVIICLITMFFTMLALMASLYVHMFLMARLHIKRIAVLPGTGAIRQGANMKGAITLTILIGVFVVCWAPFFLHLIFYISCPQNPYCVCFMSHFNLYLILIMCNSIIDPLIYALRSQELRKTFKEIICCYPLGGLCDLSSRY
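Assay system: human MC4R-expressing U2OS cells; reagent: Melanotan II stimulation of cells; dosing: 6.5 µM single dose; timing: compound 30 min, challenge 1 h, detection 1 h; signal: TR-FRET cAMP assay; replicates: one well per compound, no replicates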
MsrA act: activates bovine MsrA enzyme; purified bovine MsrA, absorbance read-out; activation, % at 10.6 µM; 360,000 compounds, 0.3% hits; AID 602163; in the data active means activation above about 7.5%
MsrA inhibitor: inhibitors of bovine MsrA; purified bovine MsrA, absorbance read-out; inhibition, % at 15.5 µM; 360,000 compounds, 0.75% hits; AID 651718
MC4R ag barr: activates human MC4R beta-arrestin recruitment; P32245; U2OS MC4R beta-arrestin complementation, luminescence; percent of melanotan II response, DMSO zero; activation, % at 8.9 µM; 360,000 compounds, 0.98% hits; AID 540308;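 active means activation above a per-plate cutoff, the mean activation of sample wells on that plate plus 3 SD, cut at about 8% in these data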
MsrA conf: confirmation of bovine MsrA inhibitors. 2,300 compounds, 41% hits. inhibition, % at 15.5 µM. AID 651822. purified bovine MsrA, absorbance read-out. shares compounds with MsrA inhibitor;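 further: coupled to thioredoxin reductase with NADPH and selenocystamine and DMSO as substrate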
Large screens that a line does not name were inactive (follow-up assays come after a bar, where shown). Unless noted, no stated cut-off is given here; in the data, active means inhibition above about 4.5%; inactive means the rest.

O=C(O)c1ccccc1C(=O)Nc1ccccc1NC(=O)c1ccccc1C(=O)O	none
Cn1nc(OCC(N)=O)ccc1=O	none
O=c1cc(-c2ccc(O)cc2)oc2ccc(O)cc12	MsrA inhibitor 5.5 | MsrA conf inactive
Oc1[nH]c2ccccc2c1C=NCC1CCCO1 (stereo unspecified)	MsrA inhibitor 6.0 | MsrA conf inactive
CN1/C(=C/c2cccc[n+]2C)Sc2ccccc21	none
COc1ccc(C(=NNc2ccccc2C(=O)O)c2ccc(OC)cc2)cc1	MsrA inhibitor 5.1 | MsrA conf inactive
COc1ccccc1/C=C/C=N/NC(=O)Cc1cccs1	MsrA inhibitor 5.0 | MsrA conf inactive
Nc1n[nH]c(N)c1N=Nc1ccc(Cl)cc1	MsrA inhibitor 6.1 | MsrA conf inactive
CCC(=O)NCCc1c[nH]c2ccccc12	none
COc1ccc(-n2c(SCC(N)=O)nc3sc4c(c3c2=O)CCN(C)C4)cc1	MsrA inhibitor 6.1 | MsrA conf inactive
Cc1ccc(C(=O)N/C(=C\c2ccco2)C(=O)NCCCN2CCOCC2)cc1C	none
CN(C)c1ccc(/C=N/NC(=O)Cn2nnc3ccccc32)cc1	MsrA inhibitor 5.1 | MsrA conf 4.7
CC(=O)N(C)c1ccc(N=Nc2c(C)[nH]n(C(N)=S)c2=O)cc1	none
CCCc1nnc(NC(=O)c2cc3ccccc3o2)s1	none
COc1ccc(CCc2ccc3ccccc3n2)cc1	none
COc1ccc(/C=N/NC(=O)Cn2nnc3ccccc32)cc1OC	none
COCCNC(=O)/C(C#N)=C/C=C/c1ccccc1	MsrA inhibitor 7.1 | MsrA conf 5.3
O=c1cc(-c2ccc(O)cc2)oc2ccccc12	none
Cc1cc(C)n2nc(N)c(N=Nc3ccccc3)c2n1	MsrA inhibitor 5.2 | MsrA conf inactive
O=C(CSc1nnc(-c2ccc(Cl)cc2)o1)NNC(=O)c1ccncc1	none
Cc1ccsc1/C=N/Nc1nc(=O)[nH]nc1C	MsrA inhibitor 5.3 | MsrA conf inactive
CCCCOc1ccc(C2=CSC3=NCCN23)cc1[N+](=O)[O-]	none
CC(C(=O)NC(C)(C)C)N1C(=O)c2cccc3cccc(c23)C1=O (stereo unspecified)	MsrA inhibitor 4.8 | MsrA conf inactive
N#C/C(=C(/O)COC(=O)c1ccccc1O)c1nc2ccccc2s1	none
CS(=O)(=O)c1ccc2nc(NC(=O)c3ccc(NS(=O)(=O)c4cccc([N+](=O)[O-])c4)cc3)sc2c1	MsrA inhibitor 5.3 | MsrA conf 5.3
Fc1cccc(/C=N/Nc2cc(N3CCOCC3)ncn2)c1	MsrA inhibitor 4.9 | MsrA conf inactive
Cc1cc(C(F)(F)F)nc(SCCN2CCCCC2)c1C#N	none
Cc1cc([N+](=O)[O-])ccc1Nc1nc2ccccc2n2cnnc12	MsrA inhibitor 6.4 | MsrA conf 8.3
COc1ccc(/C=N/N=C(\N)c2nonc2N)cc1	MsrA inhibitor 5.3 | MsrA conf inactive
O=C(c1ccco1)N(CCO)Cc1cc2cc3c(cc2[nH]c1=O)OCO3	MsrA inhibitor 6.1 | MsrA conf inactive
COc1ccc(S(=O)(=O)CCC(=O)N2CCN(c3ccc(C(C)=O)cc3)CC2)cc1	MsrA inhibitor 4.7 | MsrA conf inactive
Cc1cc(F)ccc1NC(=O)c1cc(S(=O)(=O)N2CCc3ccccc32)cn1C	none
COc1ccc(/C=C/C(=O)N2CCNC(=O)C2)c(OC)c1	MsrA inhibitor 4.8 | MsrA conf inactive
COc1ccc(/C=N/N2C(=N)SCC2=O)cc1	MsrA inhibitor 6.3 | MsrA conf inactive
COCCN1C[C@@H](CO)O[C@@H](n2cnc3c(NCc4cc(OC)c(OC)c(OC)c4)ncnc32)C1	none
CCCCN(C(=O)c1cc(Cl)nc2ccccc12)c1c(N)n(CCC)c(=O)[nH]c1=O	none
CN1/C(=C\C(=O)COC(=O)c2ccc(O)cc2)C(C)(C)c2ccccc21	MsrA inhibitor 5.2 | MsrA conf inactive
Cc1c(OCC(N)=O)ccc2c(-c3ccccc3)cc(=O)oc12	MsrA inhibitor 31.1 | MsrA conf 40.0
Cc1ccc(-c2cc(C(=O)O)c3sc(N4CCCCC4)nc3n2)cc1	none
COC(=O)c1cccc(Nc2nc(-c3cccnc3)nc3ccccc23)c1	none
Fc1cccc(Cc2c(-c3cccc(Cl)c3)nc3c(Cl)cc(C(F)(F)F)cn23)c1	none (no result: MC4R antagonist, MC4R ag barr)
Cc1nnc(SC(C)C(=O)Nc2ccc(S(=O)(=O)N3CCCCC3)cc2)s1 (stereo unspecified)	none
O=C(O)C1C2C=CC3(O2)C1C(=O)N1c2ccccc2COC13 (stereo unspecified)	none
COc1ccc(C(NC(=O)c2cc(OC)ccc2OC)c2ccccc2)cc1 (stereo unspecified)	none
CCCCOc1ccc(-c2csc(N)n2)cc1[N+](=O)[O-]	MsrA inhibitor 9.4 | MsrA conf inactive
CCOCCn1c(=NC(=O)c2cc3ccccc3oc2=O)sc2cc(S(N)(=O)=O)ccc21	none
